Measured values taken from ChEMBL document CHEMBL3393007, “IND-2, a pyrimido[1″,2″:1,5]pyrazolo[3,4-b]quinoline derivative, circumvents multi-drug resistance and causes apoptosis in colon cancer cells” (Bioorg Med Chem, 2015).
Active and inactive are the calls of the source.

How the values were obtained:
[1] = Cytotoxicity against human HCT116 cells after 72 hrs by MTT assay; assay type: functional, cell-based; conditions: HCT-116, 72 h
Procedure, shortened: (§1)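 HCT-116, HCT-15, HT-29, DU-145, PC-3 or HEK293/pcDNA3.1 cells in DMEM with 10% FBS were trypsinised and seeded at 5×10^3 cells/well. They received compound at 0.1–100 μM for 72 hr, then MTT (4 mg/mL) for 4 hr. Formazan was dissolved in DMSO and A570 read. IC50 by Bliss method from survival curves; ≥3 experiments, each in triplicate.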

[2] = Cytotoxicity against human S1 cells after 72 hrs by MTT assay; assay type: functional, cell-based; conditions: S1, 72 h
Procedure, shortened: (§2)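 Seeding was 6×10^3 cells/well (MDCK, NIH/3T3, MCF-7, MDA-MB-231, LS-180, LS-174, LoVo, S1) after trypsinisation, in DMEM with 10% FBS. Compound at 0.1–100 μM for 72 hr, then MTT (4 mg/mL) for 4 hr. Formazan dissolved in DMSO, absorbance at 570 nm. IC50 by Bliss method; means ± SD, ≥3 experiments in triplicate.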

[3] = Cytotoxicity against human PC3 cells after 72 hrs by MTT assay; assay type: functional, cell-based; conditions: PC-3, 72 h; procedure, shortened: as §1
2008 = assay: Cytotoxicity against human 2008 cells after 72 hrs by MTT assay; assay type: functional, cell-based; conditions: Homo sapiens, 2008, 72 h
Procedure, shortened: (§3)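 MTT assay over 0.1–100 μM with a 72 hr exposure, then 4 hr with MTT (4 mg/mL). Formazan dissolved in DMSO, A570 read. IC50 from survival curves (Bliss method); three independent experiments in triplicate; 100 μM taken as cut-off.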

A2780 = assay: Cytotoxicity against human A2780 cells after 72 hrs by MTT assay; assay type: functional, cell-based; conditions: A2780, 72 h; procedure, shortened: as §3
HepG2 [4] = assay: Cytotoxicity against human HepG2 cells after 72 hrs by MTT assay; assay type: functional, cell-based; conditions: HepG2, 72 h; procedure, shortened: as §3
MCF7 = assay: Cytotoxicity against human MCF7 cells after 72 hrs by MTT assay; assay type: functional, cell-based; conditions: MCF7, 72 h; procedure, shortened: as §2
MDA-MB-231 = assay: Cytotoxicity against human MDA-MB-231 cells after 72 hrs by MTT assay; assay type: functional, cell-based; conditions: MDA-MB-231, 72 h; procedure, shortened: as §2
MDCK = assay: Cytotoxicity against MDCK cells after 72 hrs by MTT assay; assay type: cell-based; conditions: Canis lupus familiaris; procedure, shortened: as §2
[5] = Cytotoxicity against mouse NIH/3T3 cells after 72 hrs by MTT assay; assay type: cell-based; conditions: NIH3T3, 72 h; procedure, shortened: as §2
DU-145 = assay: Cytotoxicity against human DU145 cells after 72 hrs by MTT assay; assay type: functional, cell-based; conditions: DU-145, 72 h; procedure, shortened: as §1
HEK293 [6] = assay: Cytotoxicity against HEK293 cells expressing pcDNA3.1 after 72 hrs by MTT assay; assay type: cell-based; conditions: Homo sapiens, HEK293, 72 h; procedure, shortened: as §1
[7] = Cytotoxicity against human HCT15 cells after 72 hrs by MTT assay; assay type: functional, cell-based; conditions: HCT-15, 72 h; procedure, shortened: as §1
HT-29 = assay: Cytotoxicity against human HT-29 cells after 72 hrs by MTT assay; assay type: functional, cell-based; conditions: HT-29, 72 h; procedure, shortened: as §1
[8] = Cytotoxicity against human LS180 cells after 72 hrs by MTT assay; assay type: functional, cell-based; conditions: LS180, 72 h; procedure, shortened: as §2
[9] = Cytotoxicity against human LS174 cells after 72 hrs by MTT assay; assay type: functional, cell-based; conditions: LS174, 72 h; procedure, shortened: as §2
LoVo = assay: Cytotoxicity against human LoVo cells after 72 hrs by MTT assay; assay type: functional, cell-based; procedure, shortened: as §2
HCT-116 [10] = assay: Induction of morphological changes in human HCT116 cells at 0.5 to 10 uM after 68 hrs by inverted microscopy; assay type: functional, cell-based
Procedure, shortened: (§4)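 HCT-116, HCT-15 and HEK293 cells were treated with 0, 0.5, 2 or 10 μM for 68 hr. Each treatment was in triplicate. Cells were photographed under an inverted microscope at 20X and representative images shown.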

HCT-15 = assay: Induction of morphological changes in human HCT15 cells at 0.5 to 10 uM after 68 hrs by inverted microscopy; assay type: functional, cell-based; procedure, shortened: as §4
HEK293 [11] = assay: Induction of morphological changes in HEK293 cells at 0.5 to 10 uM after 68 hrs by inverted microscopy; assay type: cell-based; conditions: human, hek293, 68 h; procedure, shortened: as §4
[12] = biological target: T1, Nuclear receptor subfamily 1 group I member 2 (Homo sapiens, UniProt O75469); assay: Transactivation of human PXR expressed in human HepG2 cells co-expressing pGL3-CYP3A4-luciferase gene assessed as increase in CYP3A4 promoter activity at 1 uM after 24 hrs by luciferase reporter gene assay; assay type: ADME, cell-based; conditions: hepg2, 24 h
T1 sequence (O75469 whole entry): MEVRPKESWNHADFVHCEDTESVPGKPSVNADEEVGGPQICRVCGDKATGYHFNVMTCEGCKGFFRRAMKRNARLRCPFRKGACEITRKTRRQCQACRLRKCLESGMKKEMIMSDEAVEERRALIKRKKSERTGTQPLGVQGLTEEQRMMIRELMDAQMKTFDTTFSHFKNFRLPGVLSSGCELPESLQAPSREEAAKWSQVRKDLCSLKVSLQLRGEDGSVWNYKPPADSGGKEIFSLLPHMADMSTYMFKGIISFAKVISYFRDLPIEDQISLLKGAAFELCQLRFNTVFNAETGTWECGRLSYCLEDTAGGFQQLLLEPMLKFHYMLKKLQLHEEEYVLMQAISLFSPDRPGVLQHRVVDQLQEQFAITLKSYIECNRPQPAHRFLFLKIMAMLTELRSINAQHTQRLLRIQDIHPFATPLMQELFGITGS
Procedure, shortened: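 HepG2 cells were transiently cotransfected with pcDNA3-hPXR and pGL3-CYP3A4-luc; after 24 hr they were plated at 10,000/well in phenol red-free DMEM with 5% charcoal-stripped FBS. […] Activity expressed as fold over DMSO; three independent experiments.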

[13] = biological target: T1, Nuclear receptor subfamily 1 group I member 2; assay: Transactivation of human PXR expressed in human HepG2 cells co-expressing pGL3-CYP3A4-luciferase gene assessed as increase in CYP3A4 promoter activity at 10 uM after 24 hrs by luciferase reporter gene assay; conditions: hepg2, 24 h
HepG2 [14] = assay: Cytotoxicity against human HepG2 cells assessed as reduction in cell viability at 10 uM after 24 hrs by Celltiter-Glo luminescent cell viability assay; assay type: cell-based; conditions: hepg2, 24 h
Procedure, shortened: (§5)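 Viability of HepG2 cells was measured in parallel with the PXR reporter assay. Cells were transfected, plated at 10,000/well in phenol red-free DMEM with 5% charcoal/dextran-treated FBS, and treated 24 hr with 1 or 10 μM or DMSO. ATP was quantified by CellTiter-Glo luminescence. Means ± SD of triplicates, t-test versus DMSO.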

HepG2 [15] = assay: Cytotoxicity against human HepG2 cells assessed as reduction in cell viability at 1 uM after 24 hrs by Celltiter-Glo luminescent cell viability assay; assay type: cell-based; conditions: hepg2, 24 h; procedure, shortened: as §5
HEK293 [16] = assay: Cytotoxicity against HEK293 cells expressing ABCB1 gene assessed as reduction in cell viability at 0.001 to 100 uM after 72 hrs by MTT assay; assay type: functional, cell-based; conditions: Homo sapiens
Procedure, shortened: (§6)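 HEK293 stably overexpressing ABCB1 or ABCG2 (R2), with empty-vector HEK293/pcDNA3.1 as the parental control, grown in DMEM with 10% FBS at 37 °C and 5% CO2. Cells were trypsinised and seeded at 5×10^3 cells/well, then exposed to serial concentrations for 72 hr. MTT (4 mg/mL) was added for 4 hr, formazan dissolved in DMSO, and A570 read. IC50 from survival curves (Bliss method), means ± SD of triplicates.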

HEK293 [17] = assay: Cytotoxicity against HEK293 cells expressing ABCG2 gene assessed as reduction in cell viability at 0.001 to 100 uM after 72 hrs by MTT assay; assay type: functional, cell-based; conditions: Homo sapiens; procedure, shortened: as §6
[18] = Cytotoxicity against drug-resistant human S1-M1-80 cells expressing ABCG2 G482 mutant after 72 hrs by MTT assay relative to SN-38; assay type: functional
[19] = Cytotoxicity against drug-resistant human S1-M1-80 cells expressing ABCG2 G482 mutant after 72 hrs by MTT assay relative to topotecan; assay type: functional
HCT-116 [20] = assay: Induction of mitochondrial membrane potential loss in human HCT116 cells at 1 uM after 4 hrs by mitotracker red and Alexa Fluor 488 annexin V staining based flow cytometry; assay type: functional
Procedure, shortened: (§7)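 HCT-116 cells in 6-well plates, in complete medium, were exposed to 0, 1 or 10 μM for 4 hr. Harvested cells were stained with MitoTracker Red (4 μL of 10 μM working solution per mL) for 30 min at 37 °C, washed, then given Alexa Fluor 488 annexin V for 15 min in annexin-binding buffer. Flow cytometry emission at 530 and 585 nm; two independent experiments in triplicate.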

HCT-116 [21] = assay: Induction of mitochondrial membrane potential loss in human HCT116 cells at 10 uM after 4 hrs by mitotracker red and Alexa Fluor 488 annexin V staining based flow cytometry; assay type: functional; procedure, shortened: as §7
HCT-116 [22] = assay: Induction of mitochondrial membrane potential loss in human HCT116 cells after 4 hrs by mitotracker red and Alexa Fluor 488 annexin V staining based flow cytometry; assay type: functional, cell-based; procedure, shortened: as §7
HCT-116 [23] = assay: Induction of DNA fragmentation in human HCT116 cells at 2.5 uM after 6 hrs by ethidium bromide staining based agarose gel electrophoresis; assay type: functional, cell-based
Procedure, shortened: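 HCT-116 cells were cultured with or without 2.5 μM for 6 hr. Genomic DNA was extracted with a purification kit, resolved on 1% agarose gels at 40 V, stained with ethidium bromide and photographed, with untreated DNA loaded at 500 ng and 1 μg.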

Compound	IC50 [1]	IC50 [2]	IC50 [3]	IC50 2008	IC50 (A2780)	IC50 (HepG2 [4])	IC50 (MCF7)	IC50 (MDA-MB-231)	IC50 (MDCK)	IC50 [5]	IC50 (DU-145)	IC50 (HEK293 [6])	also measured
Cc1cc(N2CCOCC2)n2nc3nc4ccccc4cc3c2n1	88.9 µM	67.4 µM	78.3 µM	> 100 µM	> 100 µM	> 100 µM	98.4 µM	88.2 µM	> 100 µM	> 100 µM	–	–	–
Cc1cc(N(C)C)n2nc3nc4ccccc4cc3c2n1	53.6 µM	58.3 µM	88.8 µM	47.9 µM	49.9 µM	67.9 µM	79.6 µM	44.8 µM	–	–	28.6 µM	–	–
CCN(CC)CCCNc1cc(C)nc2c3cc4ccccc4nc3nn12	–	53.7 µM	78.5 µM	65.3 µM	55.7 µM	89.9 µM	–	34.6 µM	–	> 100 µM	–	41.8 µM	–
Cc1cc(Cl)n2nc3nc4ccccc4cc3c2n1	0.6 µM	0.8 µM	0.9 µM	17.4 µM	11.6 µM	9.7 µM	7.4 µM	–	19.7 µM	23.6 µM	1.2 µM	7.8 µM	IC50 [7]: 0.671 µM; IC50 (HT-29): 0.791 µM; IC50 [8]: 1.02 µM; IC50 [9]: 0.875 µM; IC50 (LoVo): 0.994 µM; Activity (HCT-116 [10]): Active; Activity (HCT-15): Active; Activity (HEK293 [11]): Toxic; Activity [12]: Not Active; Activity [13]: Not Active; Activity (HepG2 [14]): Toxic; Activity (HepG2 [15]): Non-toxic; Activity (HEK293 [16]): Active; Activity (HEK293 [17]): Active; fold change (FC) [18]: 3; fold change (FC) [19]: 3; Activity (HCT-116 [20]): 68.46%; Activity (HCT-116 [21]): 98.36%; Activity (HCT-116 [22]): Dose-dependent effect; Activity (HCT-116 [23]): Active
Cc1cc(NCCCN(C)C)n2nc3nc4ccccc4cc3c2n1	–	83.4 µM	60.5 µM	87.6 µM	65.8 µM	73.2 µM	> 100 µM	–	–	> 100 µM	–	39.9 µM	–
